Laboratory results from ChEMBL document CHEMBL4373677, “The cytotoxic potential of cationic triangulenes against tumour cells” (Medchemcomm, 2019).
The source made the active and inactive calls. No cut-off for these calls is given here.

Tests used:
[1] = test system: HCT-116; assay: Antiproliferative activity against human HCT116 cells assessed as reduction in cell viability at 10 uM after 4 days by [3H]-thymidine incorporation assay relative to control; type: functional
How it was run: (§1)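 MDA-MB-231 and HCT116 cells (ATCC) seeded at 3000 cells/well on tissue-culture-treated plates as monolayers and incubated 3 days. Compound then added for four days. 3H-thymidine pulse of 0.04 µCi/well for 5 h before harvest. Proliferation read as 3H-thymidine incorporation into S-phase DNA. Mean % of untreated cells is reported; IC50 is the concentration giving 50% inhibition.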

[2] = Stability of carbenium ionic form, pKR+ of the compound by spectrophotometric analysis; type: physicochemical
How it was run: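 Calibration of molar absorbance at the 330 nm peak, made with the compound in 0.1 M acetic acid, where the alcohol is completely ionised. pKR+ derived from the absorbance relationship in eqn (1).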

[3] = test system: MDA-MB-231; assay: Antiproliferative activity against human MDA-MB-231 cells assessed as reduction in cell viability at 10 uM after 4 days by [3H]-thymidine incorporation assay relative to control; type: functional; how it was run: as §1
[4] = test system: MDA-MB-231; assay: Induction of DNA double strand breaks in human MDA-MB-231 cells assessed as gammaH2AX phosphorylation at 1 uM incubated for 16 hrs by flow cytometry (reference value: 6.1 +/-0.7%); type: functional
[5] = test system: MDA-MB-231; assay: Induction of DNA double strand breaks in human MDA-MB-231 cells assessed as gammaH2AX phosphorylation at 10 uM incubated for 16 hrs by flow cytometry (reference value: 6.1 +/-0.7%); type: functional
[6] = test system: HCT-116; assay: Antiproliferative activity against human HCT116 cells assessed as reduction in cell viability after 4 days by [3H]-thymidine incorporation assay; type: functional, cell-based; how it was run: as §1
[7] = test system: Calf thymus DNA; assay: Binding affinity to calf thymus DNA assessed as binding constant by emission titration analysis; type: nucleic-acid assay; details: Bos taurus
[8] = test system: HCT-116; assay: Antiproliferative activity against human HCT116 cells cultured as 3D-spheroids assessed as reduction in cell viability after 4 days by [3H]-thymidine incorporation assay; type: functional, cell-based
How it was run: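 HCT116 spheroids: 4000 cells/well seeded in ultra-low attachment plates, then centrifuged at 1000 × g for 10 min to start spheroid formation. After 3 days, compounds added for four days. 3H-thymidine (0.08 µCi/well) added 16 h before harvest. Inhibition read as thymidine incorporation relative to untreated cells. IC50 is the concentration giving 50% inhibition.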

[9] = test system: MDA-MB-231; assay: Antiproliferative activity against human MDA-MB-231 cells assessed as reduction in cell viability after 4 days by [3H]-thymidine incorporation assay; type: functional, cell-based; how it was run: as §1
[10] = test system: MDA-MB-231; assay: Induction of DNA double strand breaks in human MDA-MB-231 cells assessed as gammaH2AX phosphorylation at 5 uM incubated for 16 hrs by flow cytometry (reference value: 6.1 +/-0.7%); type: functional
[11] = Dissociation constant, pKa of the compound; type: physicochemical
[12] = test system: MDA-MB-231; assay: Cell cycle arrest in human MDA-MB-231 cells assessed as accumulation at S-phase at 1 uM incubated for 16 hrs by flow cytometry; type: functional, cell-based
How it was run: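 Cells seeded at 106 per well in 6-well plates, exposed to compound for 16 h, harvested, washed, blocked in 1% FCS/PBS. Stained with anti-γH2AX (phospho-Ser139, 1:500, 2 h, room temperature), then Alexa 488 anti-mouse Fab (1:400, 1 h, room temperature, dark). Counterstained with RNase (1 µg/mL) plus propidium iodide (10 µg/mL) for 30 min. Cell-cycle profiles read by flow cytometry.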

[13] = test system: MDA-MB-231; assay: Cell cycle arrest in human MDA-MB-231 cells assessed as accumulation at G1 phase at 1 to 10 uM incubated for 16 hrs by flow cytometry; type: functional, cell-based
[14] = test system: MDA-MB-231; assay: Cell cycle arrest in human MDA-MB-231 cells assessed as accumulation at S-phase at 1 to 10 uM incubated for 16 hrs by flow cytometry; type: functional, cell-based
[15] = test system: dsDNA; assay: Binding affinity to 12-mer duplex oligonucleotide (unknown origin) assessed as melting temperature at 5 uM in sodium phosphate buffer at pH 7 by UV-VIS spectrophotometry (reference value: 52.8 degC); type: nucleic-acid assay
[16] = test system: MDA-MB-231; assay: Antiproliferative activity against human MDA-MB-231 cells assessed as cell viability at 10 uM after 4 days by [3H]-thymidine incorporation assay relative to control; type: functional; details: read-out: Activity; how it was run: as §1
[17] = test system: Calf thymus DNA; assay: Binding affinity to calf thymus DNA assessed as binding constant at 25 uM in sodium phosphate buffer solution at pH 7 by UV-Visible spectrophotometry; type: nucleic-acid assay; details: Bos taurus
[18] = test system: Calf thymus DNA; assay: Binding affinity to calf thymus DNA assessed as binding constant at 1 uM incubated for 24 hrs by competitive dialysis technique; type: nucleic-acid assay; details: Bos taurus
[19] = test system: MDA-MB-231; assay: Cell cycle arrest in human MDA-MB-231 cells assessed as accumulation at G2 phase at 1 to 10 uM incubated for 16 hrs by flow cytometry; type: functional, cell-based
[20] = test system: HCT-116; assay: Antiproliferative activity against human HCT116 cells assessed as cell viability at 10 uM after 4 days by [3H]-thymidine incorporation assay relative to control; type: functional; details: read-out: Activity; how it was run: as §1

For `CCCCn1c2cccc3c2[c+]2c4c1cccc4n(CCCC)c1cccc(c12)n3CCCC.F[B-](F)(F)F`, the inhibition [1] was “Active” and the “pKR+” value [2] was 23.7.
In the case of `CCCn1c2cccc3oc4cccc5oc6cccc1c6[c+](c45)c32`, the inhibition [3] is reported as “Active”, the inhibition [1] is reported as “Active” and the Activity [4] is reported as 12.9%. For the same compound, the Activity [5] was 27.8%, the IC50 [6] was 256 to 321 nM and the Kb [7] was 8.1 ×10⁶ /M. The IC50 [8] was 38 nM, the IC50 [9] was 87.5 nM and the Activity [10] was 30.6%. For the same compound, the “pKR+” value [2] was 14.5.
Work on `c1cc2[nH]c3cccc4oc5cccc6oc(c1)c2[c+](c34)c65` yielded an inhibition at 10 µM [3] of 12 to 25%, an inhibition at 10 µM [1] of 12 to 25% and a pKa [11] of 5.7.
With `CC[C@@]1(O)C(=O)OCc2c1cc1n(c2=O)Cc2cc3ccccc3nc2-1` [CAMPTOTHECIN] the Activity [4] was 73.6%, the IC50 [6] was 8.5 nM and the IC50 [9] was 28.4 nM. For the same compound, the Activity [12] was “Active”.
With `CCCn1c2cccc3oc4cccc5c4[c+](c32)c2c1cccc2n5CCC` the inhibition [3] was “Active”, the inhibition [1] was “Active” and the Activity [4] was 13.6%. For the same compound, the Activity [5] was 2.4%, the IC50 [6] was 106 to 111 nM and the IC50 [8] was 21 nM. For the same compound, the IC50 [9] was 77.5 nM, the Activity [10] was 1.3% and the “pKR+” value [2] was 19.4.
In the case of `c1cc2oc3cccc4oc5cccc6oc(c1)c2[c+](c34)c65`, the Activity [13] is reported as “Active”, the Activity [4] is reported as 8.8% and the Activity [5] is reported as 43.6%. For the same compound, the Activity [14] was “inactive”, the IC50 [6] was 708 nM and the Tm [15] was 57.3 °C. The viability at 10 µM [16] was less than 1%, the IC50 [8] was greater than 1000 nM and the Kb [17] was 4.1 ×10⁴ /M. The Kb [18] was 4.1 ×10⁴ /M, the IC50 [9] was 448 nM and the Activity [19] was “Active”. The Activity [10] was 57.5%, the viability at 10 µM [20] was less than 1% and the “pKR+” value [2] was 9.1.
